Screens as filed in PubChem.
Compounds with a hit are over-represented: about 8.9% of the library has one in this group of screens.
HSV augment = enhancers of HSV replication in host cells, fold increase, host cell viability | HSV replication augmentation in cells | maximum fold increase | actives 0.005% (n = 220,000); in the data active means maximum fold increase above about 1.5; tested in PC3 cells
Dynein cargo inh = inhibitors of GR-EGFP nuclear translocation, primary screen, dynein cargo transport inhibitor project, imaging, high-content, 3617.4 mouse cells; test concentration mostly 20 µM; stimulated with dexamethasone, 1 µM; hits give low values; z-score, hits read low; actives 0.47% (n = 220,000); AID 1381, 2008;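 active means plate z-score of nuclear minus cytoplasmic receptor signal below a set negative limit, without overly bright fluorescence or cell loss, cut at about -3.5 in these data, passing the limit was not always enough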;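 further: z-score of nuclear minus cytoplasmic ring GR-EGFP intensity difference per well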
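Buffer or medium: tet-free medium with charcoal-stripped serum / Also added: dexamethasone agonist, 1.0 µM final, for 30 min / Timing: induction 48 h, compound 1 h, agonist 30 min / Measured by: high-content fluorescence imaging after fixation / Read-out: nuclear-to-cytoplasmic GR-EGFP distribution per well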
bCat nuc transl = modulators of beta-catenin nuclear translocation, primary screen, imaging, HeLa cells, immunofluorescence, high-content | actives 0.3% (n = 190,000) | nuclear translocation activity, % at 5 µM;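 active means nuclear translocation activity above 50% at 5 µM, with a well cell count of 50 or more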;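 further: per-cell ratio of nuclear to cytoplasmic median beta-catenin stain intensity; plate controls were DMSO negative control for no effect and GSK-3 inhibitor IX positive control for full effect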
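System: Human HeLa cells, endogenous beta-catenin | Compound dosing: 5 µM primary, 0.02–20 µM confirmation | Timing: 24 h compound exposure at 37°C, 5% CO2 | Measured by: Fluorescence imaging of beta-catenin antibody stain plus DAPI | Read-out basis: % activation of per-cell nuclear versus cytoplasmic median beta-catenin signal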
MT stabilize HCS = microtubule stabilizers in HeLa cells, primary screen, imaging, high-content imaging; HeLa tubulin immunostaining HCS, 24 h; share of cells brighter than vehicle mean+2SD; % tubulin-high responders, % at 10 µM; actives 0.83% (n = 200,000); AID 2205, 2009;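 active means plate Z-score above 3 for both tubulin-high and condensed-nucleus cell shares, with cell loss under 80%, at 10 µM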;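 further: anti alpha tubulin signal scored within the nucleus-defined area of each cell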
Lmaj promast = Leishmania major promastigote growth inhibition, primary screen; Leishmania major promastigotes, resazurin fluorescence viability; inhibition, % at 10 µM; actives 9% (n = 200,000); AID 1063, 2008; in the data active means inhibition above about 50%;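 further: promastigotes grown with compound for 44 hours at 28 °C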
Numbers without * were called inactive.

O=C(Nc1ccc(N2CCCC2)cc1)c1ccc([N+](=O)[O-])cc1Cl was read as HSV augment inactive, Dynein cargo inh -1.7, bCat nuc transl 0, MT stabilize HCS 2 and Lmaj promast -5.
COc1ccccc1NC(=O)N(c1c(N)n(Cc2ccccc2)c(=O)[nH]c1=O)C1CCCC1 was read as HSV augment inactive, Dynein cargo inh 0.31, bCat nuc transl -7, MT stabilize HCS 3 and Lmaj promast -4.
Screening CC(NC(=O)c1ccccc1)c1ccc(Br)cc1 (centres undefined) returned HSV augment inactive, Dynein cargo inh -0.68, bCat nuc transl -1, MT stabilize HCS 3 and Lmaj promast 55*.
For Cc1ccc(NC(=S)NCCCN2CCOCC2)cc1C the results were HSV augment inactive, Dynein cargo inh 1.3 and bCat nuc transl -1.
For Cc1onc(-c2ccccc2Cl)c1C(=O)NCCCN1CCOCC1 the results were HSV augment inactive, Dynein cargo inh 0.24, bCat nuc transl -7, MT stabilize HCS 3 and Lmaj promast 53*.
`Cc1cc(C)cc(NC2=CC(=O)CC(c3ccco3)C2)c1` (centres undefined) gave HSV augment inactive, Dynein cargo inh -0.21, bCat nuc transl 1, MT stabilize HCS 2 and Lmaj promast 5.
Screening Cc1cc(/C=N/NC(=O)c2ccccc2F)c(C)n1-c1ccccc1 returned HSV augment inactive, Dynein cargo inh 0.29, bCat nuc transl 1, MT stabilize HCS 4 and Lmaj promast 2.
`COc1ccc(C(=O)CCN2CCc3cc(OC)c(OC)cc3C2)cc1` gave HSV augment inactive, Dynein cargo inh -3, bCat nuc transl 0, MT stabilize HCS 1 and Lmaj promast 67*.
`C=CCOc1ccc(C2C(C#N)=C(N)N(Nc3ccccc3)C3=C2C(=O)CCC3)cc1OC` (centres undefined) gave HSV augment inactive, Dynein cargo inh 0.075, bCat nuc transl 0, MT stabilize HCS 40* and Lmaj promast 96*.
CCN(CC)CCN1C(=O)c2ccccc2NC1c1ccc(F)cc1 (centres undefined) was read as HSV augment inactive, Dynein cargo inh 0.17, bCat nuc transl 1, MT stabilize HCS 3 and Lmaj promast 7.
CN1CCN(C(=O)c2ccc(S(=O)(=O)c3ccc(Br)cc3)cc2)CC1 was read as HSV augment inactive, Dynein cargo inh -0.2, bCat nuc transl 2, MT stabilize HCS 10 and Lmaj promast 0.
CC1=C(C(=O)OCc2ccccc2)C(/C=C/c2ccccc2)N2C(=O)CCSC2=N1 (centres undefined) was read as HSV augment inactive, Dynein cargo inh 0.1, MT stabilize HCS 4 and Lmaj promast 75*.
CC1CCN(CCOc2cc(Cl)ccc2Cl)CC1 was read as HSV augment inactive, Dynein cargo inh 1.6, MT stabilize HCS 3 and Lmaj promast 85*.
`N/C(Cc1ccc(Cl)cc1)=N\OC(=O)C1CCCCC1` gave HSV augment inactive, Dynein cargo inh 0.25, bCat nuc transl 0, MT stabilize HCS 1 and Lmaj promast 73*.
`C(#Cc1ccccc1)C[N+]1(CC#Cc2cccc3ccccc23)CCOCC1` gave HSV augment inactive, Dynein cargo inh 1.2, bCat nuc transl 0, MT stabilize HCS 2 and Lmaj promast 100*.
For Cc1nn(C)cc1C(C(=O)NC1CCCCC1)N(C(=O)Cc1cccs1)c1ccc(F)cc1 (centres undefined) the results were HSV augment inactive, Dynein cargo inh 2.3, MT stabilize HCS 3 and Lmaj promast 70*.
`O=C(c1ccccc1)c1nc2ccccc2[nH]c1=O` gave HSV augment inactive, Dynein cargo inh -0.11, bCat nuc transl -1, MT stabilize HCS 2 and Lmaj promast -1.
For O=C(O)CCC(=O)N1CCOc2ccc(Cl)cc21 the results were HSV augment inactive, Dynein cargo inh -1, bCat nuc transl -1, MT stabilize HCS 3 and Lmaj promast -2.
`CCOC(=O)N1CCN(C(=O)CSc2nc(-c3cccc(C)c3)ns2)CC1` gave HSV augment inactive, Dynein cargo inh 0.5, bCat nuc transl -2, MT stabilize HCS 5 and Lmaj promast 6.
`O=C1NC2(CCc3ccccc3C2)C(=O)N1CCOc1cccc(Cl)c1` (centres undefined) gave HSV augment inactive, Dynein cargo inh 0.13, bCat nuc transl -3, MT stabilize HCS 1 and Lmaj promast -7.
Screening O=C(OCn1nnc2ccccc2c1=O)C12CC3CC(CC(O)(C3)C1)C2 returned HSV augment inactive, Dynein cargo inh -0.9, bCat nuc transl -2, MT stabilize HCS 2 and Lmaj promast -5.
Screening CCOc1cc(/C=C/c2nc3cc(C)c(C)cc3s2)ccc1OCC(=O)N1CCOCC1 returned HSV augment inactive, Dynein cargo inh 0.19, bCat nuc transl -1, MT stabilize HCS 2 and Lmaj promast 86*.
CCOc1cc(/C=N/Nc2nc(-c3cccc(S(=O)(=O)N4CCCC4)c3)cs2)ccc1O was read as HSV augment inactive, Dynein cargo inh -0.95, bCat nuc transl 7, MT stabilize HCS 4 and Lmaj promast 93*.
Screening CSc1ccc(CN2CCN(C(=O)c3ccncc3)CC2)cc1 returned HSV augment inactive, Dynein cargo inh -0.48, bCat nuc transl 1, MT stabilize HCS 2 and Lmaj promast 74*.
Screening Cc1cc(Br)c2c(c1)/C(=C/C(=O)c1cccs1)C(=O)N2 returned HSV augment inactive, Dynein cargo inh -0.6, bCat nuc transl -3, MT stabilize HCS 5 and Lmaj promast 100*.
Cc1ccc(SCc2cn3cccnc3n2)cc1 was read as HSV augment inactive, Dynein cargo inh 0.78, bCat nuc transl -4, MT stabilize HCS 2 and Lmaj promast -8.
`CCOC(=O)COc1cccc2c(=O)n(CC(=O)NCCc3ccc(OC)c(OC)c3)ccc12` gave HSV augment inactive, Dynein cargo inh -0.29, bCat nuc transl -2, MT stabilize HCS 4 and Lmaj promast -5.
Screening COc1ccc(-c2cc(CCCC(=O)NCCc3cc(OC)ccc3OC)no2)cc1 returned Dynein cargo inh -0.18, bCat nuc transl -1, MT stabilize HCS 4 and Lmaj promast 13.
`CCOc1cc(CNCCO)cc(Br)c1OCc1ccccc1` gave HSV augment inactive, Dynein cargo inh -0.65, bCat nuc transl 0, MT stabilize HCS 2 and Lmaj promast 75*.
Cc1scc(C(=O)Nn2cnnc2)c1-c1ccccc1 was read as HSV augment inactive, Dynein cargo inh -1.2, bCat nuc transl 0, MT stabilize HCS 1 and Lmaj promast -4.
